# OX1R antag-1: antagonists of human orexin 1 receptor; O43613; CHO/OX1R cells, Fluo-8 calcium fluorescence, orexin A; inhibition, % at 5 µM; 0.43% of 330,000 active;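 active = inhibition above its plate's threshold, mean inhibition of all tested compounds on the plate plus 3 SD, cut at about 37% in these data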;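 note: 0% = orexin A challenge wells and 100% = SB-334867-A antagonist wells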
# Target sequence (O43613 whole entry, looked up): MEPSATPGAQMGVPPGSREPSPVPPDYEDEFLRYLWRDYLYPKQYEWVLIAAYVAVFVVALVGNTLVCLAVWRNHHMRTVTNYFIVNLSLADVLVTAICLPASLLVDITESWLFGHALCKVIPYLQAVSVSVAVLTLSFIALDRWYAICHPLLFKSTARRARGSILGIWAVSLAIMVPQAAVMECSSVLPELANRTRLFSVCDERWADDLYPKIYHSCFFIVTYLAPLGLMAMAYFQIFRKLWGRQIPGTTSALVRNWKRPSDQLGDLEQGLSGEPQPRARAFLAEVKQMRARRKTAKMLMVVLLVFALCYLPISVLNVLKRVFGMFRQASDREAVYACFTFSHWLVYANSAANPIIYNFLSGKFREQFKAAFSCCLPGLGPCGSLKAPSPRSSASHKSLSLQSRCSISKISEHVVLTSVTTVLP
# TAAR1 antag: antagonists of human TAAR1. Q96RJ0. 1.5% of 360,000 active. AID 624466. CHO RD-HGA16 TAAR1, Fluo-8 calcium fluorescence, antagonist. inhibition, % at 3 µM;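 active = inhibition above a per-plate cutoff, the mean inhibition of test compounds on that plate plus 3 SD, cut at about 49% in these data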;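 note: 0% = DMSO plus EC80 beta-PEA response and 100% = DMSO alone without agonist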
#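 Material: RD-HGA16 CHO cells with stable hTAAR1 and Gα16; Dosing: single nominal final test compound concentration of 3 µM; Schedule: seeding 17-24 h prior, 75-min 37 °C, 30-min RT dye loading; Detection: kinetic Fluo-8 calcium fluorescence measurement; Measure: % inhibition from peak post-agonist over basal fluorescence ratio; Benchmarks: vehicle and agonist controls.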
# OX1R antag-2: antagonists of human orexin 1 receptor (OX1R) | AID 485270 | inhibition, % at 6.6 µM | OX1R-expressing cells, FRET antagonist read-out | 1.8% of 330,000 active | O43613; in the data active = inhibition mostly above about 38%, no sharp cut-off; inactive = mostly below about 40%;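 note: 0% = agonist challenge alone and 100% = reference antagonist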
# NTR1 ag: activates human neurotensin receptor 1. NTR1-U2OS beta-arrestin-GFP spot imaging, agonist mode. activation, % at 20 µM. 0.17% of 330,000 active;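 active = activation at or above 40% of the spot to cytoplasm intensity ratio, with at least 20 cells analyzed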;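 note: 0% = DMSO without peptide and 100% = 100 nM NTR1 peptide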
# CHO parental Ca: counter-screen for OX1R antagonists: effect in parental CHO cells; 0.63% of 330,000 active; AID 463079; parental CHO-K1, ATP-induced calcium, Fluo-8 fluorescence; inhibition, % at 5.6 µM;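 active = inhibition above that plate's mean sample inhibition plus 3 SD, cut at about 26% in these data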;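 note: 0% = ATP-challenged DMSO wells and 100% = DMSO wells without ATP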
#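 Measured by: calcium-sensitive Fluo-8 fluorescence / Test system: CHO parental line / Controls: ATP-challenged DMSO wells low, unchallenged DMSO wells high / Measure: % inhibition / Compound: single nominal dose of 5.6 µM per compound / Replicates: single well per compound, no replicates / Reagent: ATP as calcium-mobilizing challenge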
# TAAR1 agonist: agonists of human TAAR1; Q96RJ0; 0.99% of 360,000 active; AID 624467; CHO RD-HGA16 TAAR1, Fluo-8 calcium fluorescence; vehicle wells 0%, saturating PEA agonist 100%; activation, % at 3 µM;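 active = activation above the mean activation of all test compounds in the run plus 3 SD, cut at about 38% in these data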
#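 test system = CHO RD-HGA16 cells carrying human TAAR1 plus Gα16 | schedule = 17-24 h seeding, 75 min 37 °C dye, 30 min RT | compound dosing = 3 µM single concentration | control set = DMSO and PEA EC100 | replicates = n 1 | signal = Fluo-8 fluorescence, 5 s baseline then 140 s kinetic read | measure = percent activation vs PEA EC100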
# * = called active by the depositor; . = no result shown; ! = a repeat was not active. Rows were chosen to be rich in hits. Some 4% of all compounds tested hit in one or more screens of this group.
SMILES,OX1R antag-1,TAAR1 antag,OX1R antag-2,NTR1 ag,CHO parental Ca,TAAR1 agonist
CCCCCc1nc2ccccc2c(=O)n1-c1ccccc1[N+](=O)[O-],-40,-13,12,-1,-21,-1
CC(=O)N1Cc2cnnn2-c2ccccc2C1(C#N)Cc1ccccc1 (stereo not drawn),.,2,.,.,.,2
CC(CCN1CC1)=NNC(=O)Nc1cccc2ccccc12,.,-25,.,.,.,3
c1cnc(N2CCNCC2)nc1,-8,-20,17,-1,-6,23
COc1ccc(-n2nnnc2C(c2cccc(OC)c2OC)N2CCC(n3c(=O)[nH]c4ccccc43)CC2)cc1 (stereo not drawn),.,56*,.,.,.,13
O=C(CSC1c2ccccc2-c2ccccc21)N/N=C/c1ccccc1O,-1,38,60*,10,-7,8
Cc1ccccc1C(=O)N1CC1C (stereo not drawn),.,-19,.,.,.,4
C[n+]1c(-c2ccccc2)c2cc(N)ccc2c2ccc(N)cc21,-1,2,51*,-2,-2,2
O=C(NCCN1CCC2(CC1)C(=O)NCN2c1ccccc1)c1cccc2c1-c1ccccc1C2=O,.,-7,.,.,.,2
CN(C)C(=O)Oc1ccc2nnc3ccnn3c2c1,-6,11,36*,-1,-4,-2
CC[C@@H]1C[C@H]2CC[C@H](O2)[C@H](C)C(=O)O[C@@H](C)C[C@@H]2CC[C@@H](O2)[C@@H](C)C(=O)O[C@H](C)C[C@H]2CC[C@H](O2)[C@H](C)C(=O)O[C@@H](C)C[C@@H]2CC[C@@H](O2)[C@@H](C)C(=O)O1,.,-15,.,.,.,7
COc1ccc(CCNC(=O)c2c(N)n(CCN3CCOCC3)c3nc4ccccc4nc23)cc1,-30,48,45,4,-19,16
COC(=O)C1=C(c2ccc(F)cc2OCc2ccccc2)C[C@@H]2CC[C@H]1N2C(=O)NCc1ccc(C(F)(F)F)cc1,15,53*,16,-1,-19,23
COc1ccc(CNCCc2cccc(F)c2)c2ccccc12,.,.,.,7,.,.
COc1cccc(N=Nc2c(O)[nH]c(=S)[nH]c2=O)c1,-9,-14,69*,2,-1,-2
O=c1[nH]c2ccccc2n1C1CCN(C(CCc2ccccc2)c2nnnn2C2CCCC2)CC1 (stereo not drawn),.,56*,.,.,.,16
CC[C@]12CCN(CC3(O)CC3)[C@H](Cc3ccc(O)cc31)C2(C)C,.,14,.,.,.,3
CSCCC(c1nnnn1-c1ccc2c(c1)OCCO2)N1CCC(n2c(=O)[nH]c3ccccc32)CC1 (stereo not drawn),.,62*,.,.,.,13
CC[N+](C)(CC)CCCCOc1ccc2c(c1)C(=O)c1cc(OCCCC[N+](C)(CC)CC)ccc1-2,-1,-24,71*,0,-16,1
COc1cc(CCN)c(OC)cc1C,.,8,.,.,.,32
C/C(=N\NC(N)=O)c1c(O)n(C)c(=O)n(C)c1=O,-10,-2,14,0,35*,3
CCOC(=O)C(c1c(O)c2ccccc2oc1=O)c1c(O)c2ccccc2oc1=O,.,-14,.,.,.,0
Cc1cccc(C)c1-n1nnnc1C(C1CC1)N1CCC2(CC1)C(=O)NCN2c1ccccc1 (stereo not drawn),.,50*,.,.,.,11
CCOC(=O)[C@]12Cc3c(cc(OC)c(OC)c3OC)[C@H]1N(C(C)C)C(=O)c1cc(OC)ccc12,.,-20,.,.,.,1
O=[N+]([O-])O[C@H]1CO[C@H]2[C@@H]1OC[C@H]2O[N+](=O)[O-],-1,-1,10,-2,-6,1
SMILES,OX1R antag-1,TAAR1 antag,OX1R antag-2,NTR1 ag,CHO parental Ca,TAAR1 agonist
O=C1NC(=O)N(CC2CCCO2)C(=O)/C1=C/c1cccs1 (stereo not drawn),-9,-37,12,5,-10,4
C=CCn1c(O)c(C(C)=NCCc2ccccc2)c(=O)[nH]c1=O,-1,13,5,0,-16,40*
C=C1C(O)[C@@H]2O[C@]3(CC[C@H](/C=C/C(C)[C@@H]4CC(C)=CC5(O[C@H](C[C@@](C)(O)C(=O)O)CCC5O)O4)O3)CC[C@H]2O[C@@H]1C(O)CC(C)[C@H]1OC2(CCCCO2)CCC1C (stereo partly drawn),34,.,50*,3,-10,.
COC1=CC(=O)[C@]2(C=C1OC)OC[C@@H]1Oc3c(ccc4c3C=CC(C)(C)O4)C(=O)[C@@H]12,60*,22,33,2,62*,10
O=C1NC(=O)N(c2ccc3c(c2)OCO3)C(=O)/C1=C\c1ccc(N2CCCCC2)o1,-4,-2,71*,0,-5,27
COc1ccc(-n2nnnc2C(c2ccccc2)N2CCC(n3c(=O)[nH]c4ccccc43)CC2)cc1 (stereo not drawn),.,67*,.,.,.,14
CCC(C)C12CN3CCN(CC(C)(C3)C1O)C2 (stereo not drawn),2,-9,20,-2,-3,1
O=c1[nH]c2ccccc2n1C1CCN(C(c2cccc3ccccc23)c2nnnn2Cc2ccccc2)CC1 (stereo not drawn),.,50*,.,.,.,8
CN(CC1COc2ccccc2O1)c1nc(-c2cccnc2)nc2ccccc12 (stereo not drawn),-28,46,74*,19,-34,11
Cc1cccc(C)c1-n1nnnc1C(c1ccccc1)N1CCC2(CC1)C(=O)NCN2c1ccccc1 (stereo not drawn),.,-7,.,.,.,-1
COC(=O)C1=C(c2cc3ccccc3o2)C[C@@H]2CC[C@H]1N2C(=O)NCc1cccc2ccccc12,31,6,69*,-2,-14,7
O=C1CN=C(c2cccc(Br)c2)c2cc(Br)ccc2N1,-9,-6,10,4,-7,-3
C=CCn1c(O)c(C(C)=NCCO)c(=O)[nH]c1=O,2,-3,0,-2,-3,10
Cc1cccc(C)c1-n1nnnc1C(c1ccccc1OC(F)(F)F)N1CCC(n2c(=O)[nH]c3ccccc32)CC1 (stereo not drawn),.,-29,.,.,.,4
O=c1[nH]c(O)c(N=Nc2ccc3c(c2)OCCO3)c(=O)[nH]1,-10,7,64*,0,-4,8
O=C1NC(=O)N(Cc2ccc(F)cc2)C(=O)/C1=C\C=C\c1ccco1,3,30,3,0,2,17
COC(=O)C1=C(c2ccc(F)cc2F)C[C@@H]2CC[C@H]1N2C(=O)NCCOc1ccccc1,-33,14,3,-1,-31,2
COc1ccc2c(c1)[C@@]13CCC=C[C@H]1[C@@H](C2)NCC3,-15,18,3,1,-12,3
Cn1nc(-c2ccc(OCC(=O)N3CCN(Cc4ccccc4)CC3)cc2)c2ccccc2c1=O,9,32,23,1,36*!,14
